Each block holds one compound with its values, some of them ahead of it. Active and inactive are the calls of the source. The rule behind the calls is not given here.
How the values were obtained:
Rattus norvegicus [1] = assay: Plasma concentration in po dosed Wistar rat assessed as losartan level after 4 weeks; type: ADME, organism-based; conditions: in vivo, 672 h
Summary of the method: (§1)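 Separate groups of Wistar rats dosed in drinking water for 4 weeks (n = 4-6 per group), then sacrificed and plasma analyzed by HPLC-MS/MS (triple quadrupole, electrospray), isocratic MeOH/water with 0.1% formic acid, 40 °C. Two plasma samples per animal; mean ± SEM.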

Rattus norvegicus [2] = assay: Plasma concentration in po dosed Wistar rat assessed as EXP-3174 level after 4 weeks; type: ADME, organism-based; conditions: in vivo, 672 h; summary of the method: as §1
Rattus norvegicus [3] = assay: Antihypertensive activity in L-NAME-induced Wistar rat assessed as decrease in blood glucose level at 28 mg/kg/day, po for last 4 weeks measured after 8 weeks; type: functional
Summary of the method: (§2)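 Two-month-old male Wistar rats given L-NAME in drinking water (20 mg/kg/day) for 8 weeks. From week 4, treatment is given daily in drinking water during 12.00–18.00 h, at the dose stated in the line. Ten rats per group. Sacrificed under halothane between 9.00 and 10.00 h. Serum is measured on an automatic analyzer. Mean ± SEM, nonparametric statistics.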

Rattus norvegicus [4] = assay: Antihypertensive activity in Wistar rat assessed as normalization of L-NAME-induced aorta thickness at 10 mg/kg/day, po for 4 weeks; type: functional, organism-based
Summary of the method: (§3)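 L-NAME (20 mg/kg/day, drinking water, 8 weeks) hypertensive two-month-old male Wistar rats; treatments in drinking water daily for the last 4 weeks. Systolic pressure by tail-cuff in conscious animals. At sacrifice heart weighed (corrected to body weight); aortic rings from descending thoracic aorta, formaldehyde-flushed, media thickness by planimetry. Mean ± SEM of 10 rats.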

Rattus norvegicus [5] = assay: Antihypertensive activity in L-NAME-induced Wistar rat assessed as decrease in blood calcium level at 28 mg/kg/day, po for last 4 weeks measured after 8 weeks; type: functional; summary of the method: as §2
Rattus norvegicus [6] = assay: Antihypertensive activity in Wistar rat assessed as normalization of L-NAME-induced HNE-lysine accumulation in vessel walls at 28 mg/kg/day, po for 4 weeks in presence of losartan; type: functional, organism-based
Summary of the method: (§4)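 Male Wistar rats on L-NAME in drinking water (20 mg/kg/day) for 8 weeks, treatments in drinking water for the last 4 weeks. Thoracic aorta lysates run on SDS-PAGE and Western blotted for collagen type I, fibronectin or HNE-lysine, with β-tubulin as loading control; ECL detection, densitometry. Expressed as percent of basal; mean ± SEM of 10 experiments.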

Rattus norvegicus [7] = assay: Antihypertensive activity in L-NAME-induced Wistar rat assessed as decrease in blood AST level at 28 mg/kg/day, po for last 4 weeks measured after 8 weeks; type: functional; summary of the method: as §2
Rattus norvegicus [8] = assay: Antihypertensive activity in L-NAME-induced Wistar rat assessed as decrease in blood protein level at 28 mg/kg/day, po for last 4 weeks measured after 8 weeks; type: functional; summary of the method: as §2
Rattus norvegicus [9] = assay: Antihypertensive activity in Wistar rat assessed as normalization of L-NAME-induced systolic blood pressure at 28 mg/kg/day, po for 4 weeks; type: functional, organism-based; conditions: Artery; summary of the method: as §3
Rattus norvegicus [10] = assay: Antihypertensive activity in L-NAME-induced Wistar rat assessed as decrease in blood urea level at 28 mg/kg/day, po for last 4 weeks measured after 8 weeks; type: functional; summary of the method: as §2
Rattus norvegicus [11] = assay: Antihypertensive activity in L-NAME-induced Wistar rat assessed as decrease in blood ALT level at 28 mg/kg/day, po for last 4 weeks measured after 8 weeks; type: functional; summary of the method: as §2
[12] = Solubility in water assessed as nonhydrolzed drug level after 2 days; type: physicochemical; conditions: read-out: Activity
Rattus norvegicus [13] = assay: Antihypertensive activity in L-NAME-induced Wistar rat assessed as decrease in blood creatinine level at 28 mg/kg/day, po for last 4 weeks measured after 8 weeks; type: functional; summary of the method: as §2
[14] = Antioxidant activity assessed as inhibition of oxidation of chromogen (ABTS) measured per mmol/L of product by total antioxidant assay; type: functional
Summary of the method: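 Total antioxidant status kit: inhibition of ABTS oxidation by metmyoglobin and hydrogen peroxide, followed at 600 nm absorbance; antioxidant ability proportional to absorbance reduction, expressed as mM. Compounds tested at 1 mmol/L.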

Rattus norvegicus [15] = assay: Antihypertensive activity in Wistar rat assessed as normalization of L-NAME-induced fibronectin content in vessel walls at 28 mg/kg/day, po for 4 weeks in presence of losartan; type: functional, organism-based; summary of the method: as §4
Rattus norvegicus [16] = assay: Antihypertensive activity in L-NAME-induced Wistar rat assessed as decrease in blood Na+ level at 28 mg/kg/day, po for last 4 weeks measured after 8 weeks; type: functional; summary of the method: as §2
Rattus norvegicus [17] = assay: Antihypertensive activity in Wistar rat assessed as normalization of L-NAME-induced heart weight at 20 mg/kg/day, po for 4 weeks in presence of L-NAME; type: functional, organism-based; conditions: 28 mg/kg, in the assay text read “28 mg/kg/day” for “20 mg/kg/day”; summary of the method: as §3
VSMC = assay: Displacement of [125I]angiotensin II from angiotensin 2 receptor in Wistar rat VSMC cells by gamma-counter; type: cell-based; set-up: concentration or dose not given beside the values
Summary of the method: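 Rat aortic VSMC (collagenase-derived primary cultures, passages 3-5) resuspended in Tris-glucose-NaCl buffer pH 7.4 at 0.5 μg/μL protein; 125 μg protein incubated 45 min with 0.15 nM 125I-angiotensin II plus compound. Bound separated by centrifugation, pellet washed with cold 0.15 M NaCl, gamma counted; nonspecific binding with 10^-4 M angiotensin II.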

Rattus norvegicus [18] = assay: Antihypertensive activity in Wistar rat assessed as normalization of L-NAME-induced heart weight at 28 mg/kg/day, po for 4 weeks in presence of L-NAME; type: functional, organism-based; summary of the method: as §3
Rattus norvegicus [19] = assay: Antihypertensive activity in L-NAME-induced Wistar rat assessed as decrease in blood LDH level at 28 mg/kg/day, po for last 4 weeks measured after 8 weeks; type: functional; summary of the method: as §2
Rattus norvegicus [20] = assay: Antihypertensive activity in L-NAME-induced Wistar rat assessed as decrease in blood cholesterol level at 28 mg/kg/day, po for last 4 weeks measured after 8 weeks; type: functional; summary of the method: as §2
Rattus norvegicus [21] = assay: Antihypertensive activity in L-NAME-induced Wistar rat assessed as decrease in blood […] level at 28 mg/kg/day, po for last 4 weeks measured after 8 weeks; type: functional; summary of the method: as §2
Rattus norvegicus [22] = assay: Plasma concentration in po dosed Wistar rat assessed as 3-(3,4-Dihydroxy-phenyl)propionic Acid 2-butyl-5-chloro-3-[2'-(2H-tetrazol-5-yl)-biphenyl-4-ylmethyl]-3H-imidazol-4-ylmethylester level after 4 weeks; type: ADME, organism-based; conditions: in vivo, 672 h; summary of the method: as §1
Rattus norvegicus [23] = assay: Antihypertensive activity in L-NAME-induced Wistar rat assessed as decrease in blood triglyceride level at 28 mg/kg/day, po for last 4 weeks measured after 8 weeks; type: functional; summary of the method: as §2
Rattus norvegicus [24] = assay: Antihypertensive activity in Wistar rat assessed as normalization of L-NAME-induced collagen 1 level in vessel walls at 28 mg/kg/day, po for 4 weeks in presence of losartan; type: functional, organism-based; summary of the method: as §4

concentration (Rattus norvegicus [1]): 24.4 nM
concentration (Rattus norvegicus [2]): 39 nM
Compound: CCCCc1nc(Cl)c(CO)n1Cc1ccc(-c2ccccc2-c2nn[nH]n2)cc1 [LOSARTAN]

concentration (Rattus norvegicus [1]): 8 nM
concentration (Rattus norvegicus [2]): 13 nM
remaining at 48 h [12]: 95.9%
concentration (Rattus norvegicus [22]): 171 nM
Compound: CCCCc1nc(Cl)c(COC(=O)CCc2ccc(O)c(O)c2)n1Cc1ccc(-c2ccccc2-c2nnn[nH]2)cc1
Activity (Rattus norvegicus [3]): 154 mg/dL
Activity (Rattus norvegicus [4]): inactive
Activity (Rattus norvegicus [5]): 8.6 mg/dL
Activity (Rattus norvegicus [6]): Active
Activity (Rattus norvegicus [7]): 83 IU/L
Activity (Rattus norvegicus [8]): 4.5 g/dL
Activity (Rattus norvegicus [9]): Active
Activity (Rattus norvegicus [10]): 24 mg/dL
Activity (Rattus norvegicus [11]): 24 IU/L
Activity (Rattus norvegicus [13]): 0.42 mg/dL
Activity [14]: 0.31 mmol/L
Activity (Rattus norvegicus [15]): Active
Activity (Rattus norvegicus [16]): 151 mmol/L
Activity (Rattus norvegicus [17]): Active
Activity (VSMC): 59%
Activity (Rattus norvegicus [18]): Active
Activity (Rattus norvegicus [19]): 561 IU/L
Activity (Rattus norvegicus [20]): 52 mg/dL
Activity (Rattus norvegicus [21]): 4.6 mmol/L
Activity (Rattus norvegicus [23]): 52 mg/dL
Activity (Rattus norvegicus [24]): Active

Compound: CCCCc1nc(Cl)c(COC(=O)Cc2cc(C(C)(C)C)c(O)c(C(C)(C)C)c2)n1Cc1ccc(-c2ccccc2-c2nnn[nH]2)cc1
Activity [14]: 0.16 mmol/L
Activity (VSMC): 65%

Compound: CCCCc1ncc(COC(=O)c2cc(OC)c(O)c(OC)c2)n1Cc1ccc(-c2ccccc2-c2nnn[nH]2)cc1
Activity [14]: 0.31 mmol/L
Activity (VSMC): 66%

From ChEMBL document CHEMBL1156133, “Losartan-antioxidant hybrids: novel molecules for the prevention of hypertension-induced cardiovascular damage” (J Med Chem, 2009)
